Reference: publication PMC11071470 (bioRxiv, 2024)

Tests used:
A3Bctd = A3Bctd (Homo sapiens, UniProt Q9UH17); assay: Intact protein mass spectrometry; assay type: binding
How it was run: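 Covalent test compound incubated with A3Bctd for 1 h and 3 h at varying molar equivalents of compound over protein, then analysed by intact protein mass spectrometry. Degree of covalent adduction was quantified from the intensity of the adduct mass species.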

UDG = target: T1, UDG (Escherichia coli, UniProt P12295); conditions: cited from earlier work
T1 sequence (P12295 1-229): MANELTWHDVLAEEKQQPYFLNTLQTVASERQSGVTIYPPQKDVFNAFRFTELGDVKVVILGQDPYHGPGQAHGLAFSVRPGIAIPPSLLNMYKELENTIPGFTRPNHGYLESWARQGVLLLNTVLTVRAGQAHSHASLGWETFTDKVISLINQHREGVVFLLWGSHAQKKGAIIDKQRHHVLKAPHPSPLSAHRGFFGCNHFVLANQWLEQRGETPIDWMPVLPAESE

A3Bctd, sequence (Q9UH17 193-382): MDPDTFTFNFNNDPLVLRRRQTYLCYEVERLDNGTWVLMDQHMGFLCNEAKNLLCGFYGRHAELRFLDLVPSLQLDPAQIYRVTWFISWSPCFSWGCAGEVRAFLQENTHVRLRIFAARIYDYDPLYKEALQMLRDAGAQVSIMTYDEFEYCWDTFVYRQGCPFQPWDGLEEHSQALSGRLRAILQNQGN

multiple adduction events (in words) (A3Bctd)	Structure (SMILES)	inhibition of UDG (in words) (UDG)
Multiple adduction events are detected	CCC1(O)CCCN(C(=O)c2ccc(-c3ccc(F)c(NC(=O)CCl)c3)cc2)C1 (centres unmarked) [Compound 24]	
	O=C(O)C1=CC(=C(c2ccc(O)c(C(=O)O)c2)c2ccc(O)c(C(=O)O)c2)C=CC1=O [MN1, aurintricarboxylic acid]	inhibits UDG
